In the library only some 3.2% were active in any assay of this set; here they are far more common.
LEDGF integ inh: blocks HIV-1 LEDGF/p75-dependent DNA integration; inhibition, % at 3.7 µM; 0.64% of 370,000 active; TR-FRET IN-LEDGF/p75 DNA integration, Eu/Cy5;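 active = inhibition above the screen-wide mean plus 3 SD, cut at about 13% in these data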;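 also: signal is the Cy5 over europium emission ratio at 671 and 618 nm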
PRMT1 inh: blocks human protein arginine methyltransferase 1; Q99873; recombinant PRMT1, activity-based probe fluorescence polarization; inhibition, % at 2.79 µM; 1.3% of 370,000 active;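 active = inhibition above about 21% made by adding two undisclosed values, limit read from the data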
rCAG binder: r(CAG) repeat RNA binding; TO-PRO-1 dye displacement fluorescence; inhibition, % at 3 µM; 1.3% of 370,000 active; AID 651821;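 active = inhibition above the plate cutoff, the mean of all test compounds on that plate plus 3 SD, cut at about 35% in these data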;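 also: higher means more dye released from RNA so lower well fluorescence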
DAGLB inh: blocks human DAGLB lipase activity; HEK293T DAGLB membrane lysate, EnzChek fluorogenic substrate; Q8NCG7; 0.059% of 340,000 active; inhibition, % at 5.17 µM; AID 504411; in the data active = inhibition above about 34%
ABHD4 inh: ABHD4 (mouse) inhibition, primary FP screen | inhibition, % at 8.92 µM | 0.54% of 370,000 active | Q8VD66 | purified mABHD4, FP-Rh probe fluorescence polarization;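 active = inhibition exceeding the mean over every tested compound plus 3 SD, cut at about 30% in these data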
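system = mouse ABHD4 enzyme, wild type | medium = HEPES pH 7.0, NaCl, Pluronic buffer | also added = FP-Rh probe | incubation = Enzyme–compound pre-incubation 45 min, then probe 60 min, both 25 °C | technique = fluorescence polarization, excitation 525 nm, emission 598 nm, BODIPY TMR filters | controls = S159A mutant high control, sample median low control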
HTRA1 inhibitor: HTRA1 (human) protease inhibition; recombinant HTRA1, FP-rhodamine activity-based probe, fluorescence polarization; inhibition, % at 5.96 µM; 0.5% of 340,000 active; AID 504803; in the data active = inhibition above about 36%
Target sequence (Q92743 whole entry, looked up): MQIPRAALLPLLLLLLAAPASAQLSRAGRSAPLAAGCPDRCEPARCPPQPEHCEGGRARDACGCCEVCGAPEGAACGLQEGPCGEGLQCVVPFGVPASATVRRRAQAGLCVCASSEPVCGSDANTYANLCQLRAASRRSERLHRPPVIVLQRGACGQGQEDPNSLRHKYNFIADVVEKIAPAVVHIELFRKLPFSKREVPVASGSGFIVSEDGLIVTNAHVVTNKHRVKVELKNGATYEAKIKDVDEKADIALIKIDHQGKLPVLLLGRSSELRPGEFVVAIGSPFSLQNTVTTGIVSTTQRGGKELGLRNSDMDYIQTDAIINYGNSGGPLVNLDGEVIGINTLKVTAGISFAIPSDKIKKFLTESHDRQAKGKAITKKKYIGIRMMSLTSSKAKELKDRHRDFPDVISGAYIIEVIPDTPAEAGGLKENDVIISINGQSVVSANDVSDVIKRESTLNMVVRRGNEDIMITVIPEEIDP
rCAG binder conf: r(CAG) RNA repeat binding, confirmation; TO-PRO-1 dye displacement fluorescence; shares compounds with rCAG binder; inhibition, % at 3 µM; 70% of 4,300 active;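 active = inhibition above a per-plate cutoff, the mean inhibition of sample wells plus 3 SD, cut at about 35% in these data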;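 also: loss of TO-PRO-1 fluorescence as compound displaces dye from 1x1 AA loop RNA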
dCAG dye counter: disrupts DNA CAG TO-PRO-1 complex, flagging rCAG hits | AID 652068 | shares compounds with rCAG binder | d(CAG) DNA oligo TO-PRO-1 dye displacement, fluorescence | 94% of 4,300 active | inhibition, % at 3 µM;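 active = inhibition above its plate's cutoff, the mean test-well inhibition plus 3 SD, cut at about 4.8% in these data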;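 also: hits displace the dye from DNA and so lower well fluorescence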
PRMT1 inh conf: PRMT1 (human) inhibition, FP confirmation | shares compounds with PRMT1 inh | recombinant His-PRMT1, activity-based probe fluorescence polarization | inhibition, % at 2.79 µM | 42% of 3,300 active;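 active = mean inhibition across replicates above the hit cutoff derived for the earlier primary screen, cut at about 22% in these data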
ABHD4 confirm: ABHD4 (mouse) inhibition, FP confirmation; shares compounds with ABHD4 inh; purified mABHD4, FP-Rh probe fluorescence polarization; inhibition, % at 8.92 µM; 55% of 1,800 active;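 active = mean inhibition across replicates above the hit cutoff set in the primary screen, cut at about 30% in these data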
IN multimer act: HIV-1 integrase multimerization activation, counter-screen; TR-FRET HIV-1 integrase multimerization, biochemical; activation, % at 7.7 µM; AID 1053131; shares compounds with LEDGF integ inh; 17% of 2,000 active; in the data active = activation above about 8.9%
TR-FRET interf: counter-screen for LEDGF/p75 integration inhibitors: TR-FRET optical interference; shares compounds with LEDGF integ inh; inhibition, % at 7.7 µM; TR-FRET optical interference counterscreen, HIV-1 IN multimerization; 2,000 tested, under 10 active;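 active = inhibition above the mean over all tested compounds plus 3 SD, which no compound reached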
IN-LEDGF confirm: LEDGF/p75-dependent HIV-1 integration inhibition, confirmation; shares compounds with LEDGF integ inh; TR-FRET LEDGF/p75-dependent HIV-1 integration, biochemical; inhibition, % at 3.7 µM; 36% of 2,000 active; AID 1053136; in the data active = inhibition above about 14%
A number is an active result; - = inactive; . = not tested or not shown.

SMILES | LEDGF integ inh | PRMT1 inh | rCAG binder | DAGLB inh | ABHD4 inh | HTRA1 inhibitor | rCAG binder conf | dCAG dye counter | IN multimer act | TR-FRET interf | IN-LEDGF confirm | others
O=C(N/N=C/c1cccnc1)c1ccc(O)cc1 | - | - | - | - | - | - | . | . | . | . | .
O=C(CSc1nnc(COc2ccccc2)o1)Nc1nccs1 | - | - | - | - | - | - | . | . | . | . | .
O=c1oc2c(-c3ccc([N+](=O)[O-])cc3)cc(O)cc2s1 | 25 | 78 | 40 | - | 61 | - | - | 7.7 | - | - | - | ABHD4 confirm=-
O=C(CSc1nnc(C2COc3ccccc3O2)o1)Nc1nccs1 (configuration not stated) | . | . | . | - | . | - | . | . | . | . | .
COC(=O)c1cccc(NC(=S)NCc2ccc(F)cc2)c1 | - | - | - | - | - | - | . | . | . | . | .
CC12CCC(=O)N1C(C(=O)N1CCN(c3ccc([N+](=O)[O-])cc3)CC1)CS2 (configuration not stated) | - | - | - | - | - | - | . | . | . | . | .
CC(C)C1Nc2c(O)cc(Cl)c([N+](=O)[O-])c2C2C=CCC21 (configuration not stated) | 26 | 30 | 37 | - | 58 | - | - | - | - | - | - | PRMT1 inh conf=-;ABHD4 confirm=35
Cc1cc(C(=O)CN2c3cccc4cccc(c34)S2(=O)=O)c(C)n1C | 20 | - | 38 | - | - | - | - | 8.6 | - | - | -
Cc1cccc(NC(=O)CSc2ccc3nnc(-c4cccnc4)n3n2)c1 | - | - | - | - | - | - | . | . | . | . | .
CC1=C(C(=O)Nc2ccccc2)C(c2ccc(C)o2)n2c(s/c(=C\c3ccco3)c2=O)=N1 (configuration not stated) | 29 | 53 | 38 | - | - | - | - | 7.1 | - | - | - | PRMT1 inh conf=-
O=C(Cc1ccc(Br)cc1)NCCCn1ccnc1 | - | - | - | - | - | - | . | . | . | . | .
S=c1[nH]nc(-c2ccc(Cl)cc2)n1/N=C/c1ccco1 | - | - | - | - | - | - | . | . | . | . | .
CCOc1cc(/C=C(\C(=O)O)c2ccc(S(=O)(=O)N3CCCC3)s2)ccc1OC | - | - | - | - | - | - | . | . | . | . | .
O=C(O)c1ccccc1-c1ccc(C=c2sc3nc4cc(Br)cnc4n3c2=O)o1 | 29 | 84 | 81 | . | - | . | 72 | 39 | - | - | 17 | PRMT1 inh conf=25
CN1CCN(c2ccc(CNC(=O)C3Cc4c(-c5cccc(F)c5)ccnc4O3)cc2)CC1 (configuration not stated) | - | - | - | . | - | . | . | . | . | . | .
CC(NC(=O)C[n+]1cccc(Br)c1)c1ccccc1 (configuration not stated) | - | - | - | - | - | - | . | . | . | . | .
CN(C)c1ccc(O)c2c1CC1CC3[C@@H](N(C)C)C(=O)C(C(N)=O)=C(O)[C@]3(O)C(=O)C1=C2O (some centres not stated) | 77 | 31 | 64 | - | 77 | - | 46 | 18 | 51 | - | 48 | ABHD4 confirm=44
Cc1ccc(/C=c2\s/c(=C(/C#N)C(=O)N3CCCC3)n(Cc3ccco3)c2=O)s1 | 14 | 26 | 35 | - | - | - | - | 10 | - | - | - | PRMT1 inh conf=-
Oc1ccc(/C=N/NC(=S)Nc2cccnc2)c(O)c1O | 84 | 67 | 44 | - | 41 | - | 39 | 15 | 30 | - | 84 | PRMT1 inh conf=88;ABHD4 confirm=68
CC(C)NC(=O)N(C)C[C@H]1Oc2c(NC(=O)C3CCCCC3)cccc2C(=O)N([C@H](C)CO)C[C@@H]1C | - | - | - | - | - | - | . | . | . | . | .
O=C(O)c1ccc2nc(-c3ccco3)c(-c3ccco3)nc2c1 | 86 | 55 | 42 | - | 63 | - | 47 | 12 | 73 | - | 76 | PRMT1 inh conf=67;ABHD4 confirm=-
COc1ccccc1/C=C/C(=O)NNC(=O)c1cc(C)oc1C | - | - | - | - | - | - | . | . | . | . | .
C=CCOc1c(/C=N\NC(N)=O)cccc1OC | - | - | - | - | - | - | . | . | . | . | .
COc1cc(C2C(C#N)=C(N)Oc3c2c(-c2ccccc2)nn3-c2ccccc2)cc(OC)c1OC (configuration not stated) | 19 | - | 62 | - | - | - | - | 8.5 | - | - | -
COc1ccc(/C=N/n2c(COc3ccccc3)n[nH]c2=S)cc1OC | - | - | - | - | - | - | . | . | . | . | .
SMILES | LEDGF integ inh | PRMT1 inh | rCAG binder | DAGLB inh | ABHD4 inh | HTRA1 inhibitor | rCAG binder conf | dCAG dye counter | IN multimer act | TR-FRET interf | IN-LEDGF confirm | others
CC1=NN(c2ccc(C)c(C)c2)C(=O)C1C(c1cccc(O)c1)C1C(=O)N(c2ccc(C)c(C)c2)N=C1C (configuration not stated) | 42 | - | 70 | - | - | - | 78 | 37 | - | - | -
O=C(N/N=C/c1cccc(F)c1)c1cc(-c2ccco2)nc2ccccc12 | 20 | - | 45 | - | - | - | 41 | 26 | 21 | - | 49
Cc1ccc(C)n1/N=C1/NC(=O)CS1 | 58 | - | 36 | - | - | - | - | 9.9 | - | - | 66
Cc1cccc(N=C2NC(=O)/C(=C/C=C/c3ccco3)S2)c1 | 26 | 28 | 52 | - | - | - | 43 | 23 | - | - | 55 | PRMT1 inh conf=-
Cc1ccc(NC(=O)CN2C(=O)NC(C)(c3ccc(Cl)cc3)C2=O)cc1 (configuration not stated) | - | - | - | - | - | - | . | . | . | . | .
COC(=O)C1CCN(C(=O)c2cc(-c3ccco3)nc3ccccc23)CC1 | 28 | 22 | 41 | - | - | - | - | 15 | 15 | - | 49
CCC1=NN2C(=N)/C(=C\c3ccc(SCc4ccco4)o3)C(=O)N=C2S1 | 50 | 39 | 65 | - | - | - | 56 | 20 | - | - | 27 | PRMT1 inh conf=-
O=C(CSc1nnc(-c2ccco2)c(-c2ccco2)n1)Nc1ccccc1 | 38 | 48 | 60 | - | 51 | - | - | 15 | - | - | 55 | ABHD4 confirm=39

From PubChem BioAssay
